The results in this text go back to ChEMBL document CHEMBL4316597, “Design, Synthesis, and Biological Evaluation of Itaconic Acid Derivatives as Potential Anti-Influenza Agents” (J Med Chem, 2019).

Data set [1] in a line: Cytotoxicity against MDCK cells assessed as cell death after 72 hrs by MTT assay. The settings on record: dog. It is filed as cell-based, Canis lupus familiaris. In a few lines: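 MDCK or RD cells at 2 × 10^4/well in E10, overnight at 37 °C/5% CO2, DPBS wash, then exposed to graded compound concentrations for 72 h. MTT added for 3 h, formazan dissolved in DMSO, absorbance read at 570 nm. CC50 (50% cell death) by Reed–Muench.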

Data set [2] has as its system Influenza A virus. Kind of data set: Antiviral activity against Influenza A virus (A/WSN/33) infected in MDCK cells assessed as reduction in virus-induced cytopathic effect after 72 hrs by crystal violet-staining based assay. In kind it is functional, organism-based. The conditions noted are these: A/WSN/1933(H1N1). In a few lines: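 Cells seeded at 2 × 10^4/well in E10 (DMEM, 10% FBS), 16–24 h at 37 °C/5% CO2, washed with DPBS, then infected at nine-fold TCID50 with or without serial compound concentrations. Influenza is run in MDCK and enterovirus/rhinovirus in RD. Incubated 72 h, fixed in 4% paraformaldehyde, stained with 0.1% crystal violet, and read for cell density. EC50 = 50% CPE inhibition by Reed–Muench; mean ± S.D. of at least three runs.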

A short description of data set [3]: Selectivity ratio of CC50 for MDCK cells to EC50 for Influenza A virus (A/WSN/33). In kind it is toxicity. The conditions noted are these: dog, read-out: Ratio CC50/EC50. A digest of the protocol:
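SI is calculated as CC50 (MDCK, 72 h MTT) divided by EC50 (72 h crystal-violet CPE assay in MDCK).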

For data set [4], the system named is Influenza A virus. Kind of data set: Antiviral activity against Influenza A virus (A/WSN/33) infected in MDCK cells assessed as reduction in NP protein distribution to cytoplasm at 10 nM measured after 9 hrs post infection by IF-staining based microscopy. In kind it is functional, organism-based. The conditions noted are these: A/WSN/1933(H1N1). In a few lines: (§1)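 MDCK cells grown on coverslips (2 × 10^5/well, 16 h), infected at MOI 0.1 for 1 h, washed, then kept in E0 with test compound (1 or 10 μM) or LMB 10 nM; DMSO 0.05% as mock. Fixed at 9 h pi in 4% paraformaldehyde and immunostained for M1, NP, NS2 or PA (1:50), with Hoechst nuclear stain. Viewed by confocal microscopy at 63×. NP nuclear/cytoplasmic intensity ratio quantified; three independent experiments.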

For data set [5], the system named is Influenza A virus. The experiment in a line: Inhibition of viral protein sub-cellular distribution in Influenza A virus (A/WSN/33) infected in MDCK cells assessed as reduction in M1 protein distribution to cytoplasm at 10 nM measured after 9 hrs post infection by IF-staining based microscopy. In kind it is functional, organism-based. The settings on record: A/WSN/1933(H1N1). In a few lines:
as §1

The subject of data set [6] is Influenza A virus. Kind of data set: Inhibition of viral protein sub-cellular distribution in Influenza A virus (A/WSN/33) infected in MDCK cells assessed as reduction in NS2 protein distribution to cytoplasm at 10 nM measured after 9 hrs post infection by IF-staining based microscopy. It is filed as functional, organism-based. The conditions noted are these: A/WSN/1933(H1N1). In a few lines:
as §1

The subject of data set [7] is Influenza A virus. Kind of data set: Antiviral activity against Influenza A virus (A/WSN/33) infected in MDCK cells assessed as reduction in PA protein distribution to cytoplasm at 10 nM measured after 9 hrs post infection by IF-staining based microscopy. In kind it is functional, organism-based. The settings on record: A/WSN/1933(H1N1). In a few lines: as §1
The test system of data set [8] is Influenza A virus. The experiment in a line: Antiviral activity against Influenza A virus (A/WSN/33) infected in MDCK cells assessed as reduction in M1 protein distribution to cytoplasm at 10 nM measured after 9 hrs post infection by IF-staining based microscopy. The conditions noted are these: A/WSN/1933(H1N1). It is filed as functional, organism-based. A digest of the protocol:
as §1

Data set [9] has as its system Influenza A virus. The experiment in a line: Inhibition of viral protein sub-cellular distribution in Influenza A virus (A/WSN/33) infected in MDCK cells assessed as reduction in PA protein distribution to cytoplasm at 10 nM measured after 9 hrs post infection by IF-staining based microscopy. It is filed as functional, organism-based. The conditions noted are these: A/WSN/1933(H1N1). A digest of the protocol: as §1

Data set [10] relates to Influenza A virus. Kind of data set: Antiviral activity against Influenza A virus (A/WSN/33) infected in MDCK cells assessed as reduction in NS2 protein distribution to cytoplasm at 10 nM measured after 9 hrs post infection by IF-staining based microscopy. In kind it is functional, organism-based. The conditions noted are these: A/WSN/1933(H1N1). A digest of the protocol:
as §1

Another data set has as its system MDCK. The experiment in a line: Inhibition of CRM1 in MDCK cells infected with Influenza A virus (A/WSN/33) assessed as reduction in CRM1-mediated viral protein nuclear export by measuring reduction in NP protein distribution to cytoplasm at 10 nM measured after 9 hrs post infection by IF-staining based microscopy. The conditions noted are these: Canis lupus familiaris. In kind it is cell-based. In a few lines:
as §1

pEC50: −log10 of the molar value. Calls of active or inactive are those of the source. The rule behind the calls is not given here.

For `C=C(CC(=O)Nc1cc(F)ccc1F)C(=O)O`, the CC50 at 72 h in data set [1] is over 110 µM. Also, the pEC50 in the data set on Influenza A virus [2] is under 4.30.
On to `C=C(CC(=O)Nc1ccccc1C(F)(F)F)C(=O)Nc1ccccc1C(F)(F)F`, for which, in data set [1], the CC50 at 72 h was over 110 µM. In addition, the pEC50 with Influenza A virus [2] is under 4.30.
For `C=C(CC(=O)Nc1ccc(C(F)(F)F)cc1F)C(=O)O` the same measures were over 110 µM and under 4.30.
Regarding `C=C(CC(=O)Nc1ccc(Cl)cc1F)C(=O)O`, the CC50 at 72 h in [1] was over 110 µM. In the data set on Influenza A virus [2], the pEC50 was under 4.30.
For `C=C(CC(=O)Nc1ccc(F)cc1F)C(=O)O`, the CC50 at 72 h in [1] is over 110 µM. Moreover, the pEC50 with Influenza A virus [2] was under 4.30.
For `C=C(CC(=O)Nc1cccc(C(F)(F)F)c1)C(=O)O` the same measures were over 110 µM and under 4.30.
With `C=C(CC(=O)Nc1cc(C(F)(F)F)ccc1F)C(=O)Nc1cc(C(F)(F)F)ccc1F`, the CC50 at 72 h in data set [1] was 15 µM. In data set [3], the selectivity ratio was 136. Also, in the data set with Influenza A virus [2], the pEC50 is 6.96.
In the case of `C=C(CC(=O)Nc1cc(Cl)ccc1F)C(=O)O`, the CC50 at 72 h in data set [1] was over 110 µM. In the data set on Influenza A virus [2], the pEC50 is under 4.30.
Regarding `C=C(CC(=O)Nc1ccc(Cl)cc1F)C(=O)Nc1ccc(Cl)cc1F`, in data set [1], the CC50 at 72 h is over 110 µM. The selectivity ratio in data set [3] is over 164. In addition, the pEC50 in the data set with Influenza A virus [2] was 6.17.
For `C=C(CC(=O)Nc1cc(F)ccc1F)C(=O)Nc1cc(F)ccc1F` the same measures were 32.8 µM, 26 and 5.90.
On to `C=C(CC(=O)Nc1ccc(F)cc1C(F)(F)F)C(=O)Nc1ccc(F)cc1C(F)(F)F`, for which, in data set [1], the CC50 at 72 h is over 110 µM. Besides, the pEC50 with Influenza A virus [2] was under 4.30.
Consider `C=C(CC(=O)Nc1ccc(Br)cc1F)C(=O)Nc1ccc(Br)cc1F`, for which the CC50 at 72 h in data set [1] is over 110 µM. Further, in [3], the selectivity ratio was over 111. Further, in the data set on Influenza A virus [2], the pEC50 was 6.00.
In the case of `C=C(CC(=O)NCc1ccc(F)cc1F)C(=O)NCc1ccc(F)cc1F`, in [1], the CC50 at 72 h was over 110 µM. The pEC50 in the data set with Influenza A virus [2] was under 4.30.
Consider `C=C(CC(=O)NCc1cc(F)ccc1F)C(=O)NCc1cc(F)ccc1F`, for which the CC50 at 72 h in data set [1] is over 110 µM. Moreover, the pEC50 in the data set with Influenza A virus [2] was under 4.30.
For `C=C(CC(=O)Nc1ccccc1C(F)(F)F)C(=O)O` the same measures were over 110 µM and under 4.30.
With `CCC(=C/[C@H](C)C/C=C/C(C)=C/[C@@H](C)C(=O)[C@@H](C)[C@H](O)[C@@H](C)C/C(C)=C/C(=O)O)/C=C/[C@@H]1OC(=O)C=C[C@@H]1C` [LEPTOMYCIN B], the result in the data set on Influenza A virus [4] was Active. In addition, the inhibition entry in the data set with Influenza A virus [5], in the data set with Influenza A virus [6] and with Influenza A virus [9] was “inactive” throughout. In addition, in [1], the CC50 at 72 h was over 0.88 µM. Moreover, the outcome in the data set on Influenza A virus [7], in the data set on Influenza A virus [8] and in the data set on Influenza A virus [10] was inactive. Also, the selectivity ratio in data set [3] is over 4. For the same compound, in the data set with MDCK, the inhibition entry is “Active”. Moreover, in the data set with Influenza A virus [2], the pEC50 was 6.74.
Regarding `C=C(CC(=O)Nc1cc(Cl)ccc1F)C(=O)Nc1cc(Cl)ccc1F`, the CC50 at 72 h in data set [1] was determined as 19.9 µM. For the same compound, the selectivity ratio in data set [3] turned out to be 111. Moreover, the pEC50 with Influenza A virus [2] is 6.74.
For `O=C(/C=C\n1cnc(-c2cc(C(F)(F)F)cc(C(F)(F)F)c2)n1)NNc1ccccn1` [VERDINEXOR] the same measures were 31.8 µM, 9.69 and 5.48.
On to `C=C(CC(=O)Nc1cc(F)ccc1C(F)(F)F)C(=O)O`, for which the CC50 at 72 h in [1] was over 110 µM. In the data set with Influenza A virus [2], the pEC50 is under 4.30.
With `C=C(CC(=O)Nc1cc(C(F)(F)F)ccc1F)C(=O)O`, the cytotoxic concentration (CC50) at 72 h in [1] is over 110 µM. Moreover, the pEC50 with Influenza A virus [2] was under 4.30.
Take `C=C(CC(=O)Nc1ccc(F)cc1C(F)(F)F)C(=O)O`: the CC50 at 72 h in data set [1] was over 110 µM. In the data set with Influenza A virus [2], the pEC50 was under 4.30.
Turning to `C=C(CC(=O)Nc1ccc(OC)cc1F)C(=O)Nc1ccc(OC)cc1F`, the cytotoxic concentration (CC50) at 72 h in [1] was over 110 µM. Besides, in data set [3], the selectivity ratio is over 3. Moreover, the pEC50 in the data set on Influenza A virus [2] is 4.51.
In the same order, the values of `C=C(CC(=O)Nc1ccc(Br)cc1Br)C(=O)Nc1ccc(Br)cc1Br` are over 110 µM, over 2 and 4.38.
As for `C=C(CC(=O)Nc1ccc(F)cc1Br)C(=O)Nc1ccc(F)cc1Br`, in data set [1], the CC50 at 72 h was over 110 µM. The selectivity ratio in data set [3] was over 42. The pEC50 with Influenza A virus [2] was 5.59.
As for `C=C(CC(=O)Nc1cc(OC)ccc1F)C(=O)Nc1cc(OC)ccc1F`, in data set [1], the CC50 at 72 h was over 110 µM. For the same compound, the selectivity ratio in data set [3] was over 229. In addition, the pEC50 in the data set on Influenza A virus [2] was 6.32.
